Experimental findings from ChEMBL document CHEMBL4613227, “Synthesis and evaluation of the HIF-1α inhibitory activity of 3(5)-substituted-4-(quinolin-4-yl)- and 4-(2-phenylpyridin-4-yl)pyrazoles as inhibitors of ALK5” (Bioorg Med Chem Lett, 2020) are described below.

The source made the active and inactive calls. The calls are words filed in the database; no cut-off is given here. Where a SMILES comes first, the peptide text is derived from it. The star is where a group is joined. Cbz = O=C(OCc1ccccc1)*

Test [1] concerns the target T1, TGF-beta receptor type-1 (Homo sapiens) (UniProt P36897).
T1 sequence (whole entry): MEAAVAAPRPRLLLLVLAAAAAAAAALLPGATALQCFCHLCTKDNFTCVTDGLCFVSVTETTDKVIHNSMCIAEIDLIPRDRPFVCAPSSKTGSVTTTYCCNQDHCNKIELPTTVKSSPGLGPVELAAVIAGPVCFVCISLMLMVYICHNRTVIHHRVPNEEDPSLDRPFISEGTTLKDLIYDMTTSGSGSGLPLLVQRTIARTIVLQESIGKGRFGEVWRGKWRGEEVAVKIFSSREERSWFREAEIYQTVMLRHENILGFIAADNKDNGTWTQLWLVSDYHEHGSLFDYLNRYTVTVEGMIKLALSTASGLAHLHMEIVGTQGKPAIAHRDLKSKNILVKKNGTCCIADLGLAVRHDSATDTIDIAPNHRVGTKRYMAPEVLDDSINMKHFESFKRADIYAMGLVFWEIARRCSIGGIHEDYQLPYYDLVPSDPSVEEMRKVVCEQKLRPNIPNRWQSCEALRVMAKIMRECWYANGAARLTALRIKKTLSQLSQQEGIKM
The experiment in a line: Inhibition of recombinant GST-tagged human ALK5 expressed in baculovirus infected Sf9 insect cells assessed as residual activity at 10 uM. The procedure, abridged:
(§1)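 Single-point kinase screen at 10 μM, in duplicate; ALK5 as human GST-fusion from baculovirus/Sf9, p38α as untagged human protein from E. coli; residual activity relative to DMSO vehicle, mean ± SD of two independent experiments.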

Test [2] addresses T2, Mitogen-activated protein kinase 14 (Homo sapiens, UniProt Q16539). The experiment in a line: Inhibition of recombinant human p38alpha expressed in Escherichia coli assessed as residual activity at 10 uM (reference value: 100 +/- 0.1%). The procedure, abridged:
as §1

The target in test [3] is T3, TGF-beta receptor type-1 (Homo sapiens, UniProt P36897).
T3 sequence (P36897 whole entry): T1 sequence (whole entry)
The experiment in a line: Inhibition of recombinant GST-tagged human ALK5 expressed in baculovirus infected Sf9 insect cells. The procedure, abridged:
(§2)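 IC50 determination against ALK5 (human GST-fusion, Sf9 baculovirus) and p38α (untagged human, E. coli); values averaged from three independent experiments run in triplicate.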

Test [4] deals with T2, Mitogen-activated protein kinase 14. The experiment in a line: Inhibition of recombinant human p38alpha expressed in Escherichia coli. The procedure, abridged: as §2
Test [5] relates to HCT-116. The test is described as follows: Induction of apoptosis in human HCT116 cells assessed as viable cells at 50 uM after 12 hrs by Annexin-V/PI-staining based flow cytometric analysis (reference value: 95.3%). Format: functional. The following applies: HCT-116, 12 h, read-out: Activity. On the technique in general: A flow cytometer gives signals particle by particle.
Test [6] deals with HCT-116. The experiment in a line: Induction of apoptosis in human HCT116 cells assessed as necrotic cells at 50 uM after 12 hrs by Annexin-V/PI-staining based flow cytometric analysis (reference value: 3.5%). Format: functional.
Test [7] deals with HCT-116. The experiment in a line: Induction of apoptosis in human HCT116 cells assessed as viable cells at 50 uM preincubated for 12 hrs followed by TNF stimulation and measured after 24 hrs by Annexin-V/PI-staining based flow cytometric analysis (reference value: 92.4%). The following applies: read-out: Activity. Format: functional.
The subject of test [8] is HCT-116. The test is described as follows: Inhibition of TNFalpha-induced HIF1alpha expression in human HCT116 cells at 50 uM by Western blot analysis. Format: functional, cell-based. The procedure, abridged: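 HCT116 exposed to TNF 10 ng/mL for 24 h with graded concentrations; total protein blotted for HIF-1α, Topo-I reprobe as loading control.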
Test [9] concerns HCT-116. The experiment in a line: Induction of apoptosis in human HCT116 cells assessed as late apoptotic cells at 50 uM preincubated for 12 hrs followed by TNF stimulation and measured after 24 hrs by Annexin-V/PI-staining based flow cytometric analysis (reference value: 1.4%). Format: functional.
Test [10] deals with HCT-116. The test is described as follows: Induction of apoptosis in human HCT116 cells assessed as early apoptotic cells at 50 uM preincubated for 12 hrs followed by TNF stimulation and measured after 24 hrs by Annexin-V/PI-staining based flow cytometric analysis (reference value: 2.8%). Format: functional.
The test system of test [11] is HCT-116. The experiment in a line: Induction of apoptosis in human HCT116 cells assessed as necrotic cells at 50 uM preincubated for 12 hrs followed by TNF stimulation and measured after 24 hrs by Annexin-V/PI-staining based flow cytometric analysis (reference value: 3.6%). Format: functional.
Test [12] relates to HCT-116. The test is described as follows: […] of HIF1alpha expression in human HCT116 cells at 10 uM after 30 mins in presence of 1% O2 by Western blot analysis. Format: functional, cell-based. Background: In western blotting, separated proteins are transferred to a membrane and probed.

T2 sequence (Q16539 whole entry): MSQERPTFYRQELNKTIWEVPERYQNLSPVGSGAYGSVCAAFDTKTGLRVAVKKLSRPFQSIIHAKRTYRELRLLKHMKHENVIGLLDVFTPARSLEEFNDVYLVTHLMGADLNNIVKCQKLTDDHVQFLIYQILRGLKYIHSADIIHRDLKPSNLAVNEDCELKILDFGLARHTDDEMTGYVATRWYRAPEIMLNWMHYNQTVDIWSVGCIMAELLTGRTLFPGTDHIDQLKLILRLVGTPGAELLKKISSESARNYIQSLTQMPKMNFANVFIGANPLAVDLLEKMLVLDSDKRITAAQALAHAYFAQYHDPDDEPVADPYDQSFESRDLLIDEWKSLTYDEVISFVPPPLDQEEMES

`Cc1cccc(-c2nn(CC(=O)Nc3cccc(F)c3)cc2-c2ccnc(-c3ccccc3)c2)n1`: the Activity in [1] turned out to be 3%; in test [2], 14%.

As to `Cc1cccc(-c2c(-c3ccnc4ccccc34)cnn2CC(=O)Nc2ccccc2)n1`, the Activity turned out to be 71% in [1] and 24% in test [2].

Take `Cc1cccc(-c2nn(CC(=S)Nc3ccccc3)cc2-c2ccnc3ccccc23)n1`: the values for the IC50 in test [3] and in test [4] were 57 nM and 74 nM, respectively. Also, the Activity in [1] and in test [2] was 3% in each case.

With `Cc1cccc(-c2nn(CC(=S)Nc3cccc(C#N)c3)cc2-c2ccnc(-c3ccccc3)c2)n1`, the IC50 (usually the concentration at which inhibition is half-maximal) in test [3] worked out at 2200 nM; in test [4], 1150 nM. The Activity in test [1] worked out at 12%; in [2], 15%.

As to `Cc1cccc(-c2nn(CC(=S)Nc3ccccc3)cc2-c2ccnc(-c3ccccc3)c2)n1`, the IC50 in test [3] was determined as 1690 nM; in test [4] it was 536 nM. Also, the figures for the Activity in test [1] and in test [2] were 11% and 10%, respectively.

For `Cc1cccc(-c2nn(CC(=S)Nc3ccccc3F)cc2-c2ccnc(-c3ccccc3)c2)n1`, the values for the IC50 in test [3] and in test [4] were 2050 nM and 487 nM, respectively. Also, the Activity is 11% in [1] and 4% in test [2].

Turning to `Cc1cccc(-c2c(-c3ccnc(-c4ccccc4)c3)cnn2CC(=O)Nc2cccc(F)c2)n1`, the Activity in [1] turned out to be 93%; in [2], 81%.

With `Cc1cccc(-c2nn(CC(=O)Nc3cccc(C#N)c3)cc2-c2ccnc(-c3ccccc3)c2)n1`, the values for the Activity in test [1] and in test [2] were 18% and 24%, respectively.

For `Cc1cccc(-c2c(-c3ccnc(-c4ccccc4)c3)cnn2CC(=O)Nc2ccccc2)n1`, the Activity in [1] was found to be 100%; in [2], 66%.

As for `Cc1cccc(-c2c(-c3ccnc4ccccc34)cnn2CC(=O)Nc2cccc(F)c2)n1`, the Activity in test [1] came out at 39%; in test [2] it was 31%.

On to `Cc1cccc(-c2nn(CC(=O)Nc3ccccc3)cc2-c2ccnc(-c3ccccc3)c2)n1`, for which the Activity is 12% in test [1] and 11% in test [2].

In the case of `Cc1cccc(-c2c(-c3ccnc4ccccc34)cnn2CC(=O)Nc2ccccc2F)n1`, the figures for the Activity in test [1] and in test [2] were 79% and 50%, respectively.

Turning to `Cc1cccc(-c2nn(CC(=O)Nc3cccc(C#N)c3)cc2-c2ccnc3ccccc23)n1`, the Activity in [1] stood at 1%; in test [2], 6%.

`Cc1cccc(-c2c(-c3ccnc(-c4ccccc4)c3)cnn2CC(=O)Nc2cccc(C#N)c2)n1`: the values for the Activity in test [1] and in test [2] were 105% and 135%, respectively.

For the compound `Cc1cccc(-c2nn(CC(=O)Nc3ccccc3F)cc2-c2ccnc(-c3ccccc3)c2)n1`, the Activity in [1] and in test [2] was 20% in each case.

Regarding `Cc1cccc(-c2nn3c(c2-c2ccnc4ccc(C(N)=O)cc24)CCC3)n1` [GALUNISERTIB], the results for the viability at 50 µM in test [5] and in test [7] were 85.2% and 87.7%, respectively. The Activity is 8.5% in test [6]; 2.8% in test [9]; 3.7% in test [10]; 5.7% in [11]; 4% in test [2]. For the same compound, the inhibition result in [8] was “Active”.

Consider `Cc1cccc(-c2c(-c3ccnc4ccccc34)cnn2CC(=O)Nc2cccc(C#N)c2)n1`, for which the Activity in [1] was 17%; in test [2], 51%.

Turning to `Cc1cccc(-c2nn(CC(=O)Nc3ccccc3F)cc2-c2ccnc3ccccc23)n1`, the results for the Activity in test [1] and in test [2] were 0% and 6%, respectively.

For `Cc1cccc(-c2nn(CC(=S)Nc3cccc(F)c3)cc2-c2ccnc(-c3ccccc3)c2)n1`, the half-maximal inhibitory concentration (IC50) was found to be 1560 nM in test [3] and 761 nM in test [4]. In addition, the Activity was determined as 6% in [1] and 9% in [2].

Take `Cc1cccc(-c2nn(CC(=S)Nc3cccc(F)c3)cc2-c2ccnc3ccccc23)n1`: the IC50 in test [3] was found to be 43 nM; in [4] it was 63 nM. Besides, the Activity in test [1] came out at 2%; in test [2], 3%.

`CC(C)C[C@@H](C=O)NC(=O)[C@H](CC(C)C)NC(=O)[C@H](CC(C)C)NC(=O)OCc1ccccc1` (Cbz-Leu-Leu-Leu-aldehyde): the result in test [12] was Active.

For `Cc1cccc(-c2c(-c3ccnc(-c4ccccc4)c3)cnn2CC(=O)Nc2ccccc2F)n1`, the values for the Activity in test [1] and in test [2] were 102% and 96%, respectively.

As for `Cc1cccc(-c2nn(CC(=S)Nc3ccccc3F)cc2-c2ccnc3ccccc23)n1`, the half-maximal inhibitory concentration (IC50) in test [3] amounted to 53 nM; in [4], 68 nM. For the same compound, the Activity in test [1] was 2%; in [2], 4%.

For `Cc1cccc(-c2nn(CC(=O)Nc3ccccc3)cc2-c2ccnc3ccccc23)n1`, the Activity in test [1] came out at 2%; in [2], 10%.

In the case of `Cc1cccc(-c2nn(CC(=O)Nc3cccc(F)c3)cc2-c2ccnc3ccccc23)n1`, the Activity in [1] is 0%; in [2] it was 4%.
